Experimental data taken from BindingDB's records for doi:10.1021/jm020875j (Boehringer Ingelheim Pharma, 2002).

The molecules below were run against Sodium channel protein type 1/2/3 subunit alpha (Rattus norvegicus, UniProt P04774+P04775+P08104) (assay: Displacement of [3H]BTX from sodium channel of rat cerebral cortex synaptosomes).
Summary of the method: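 Synaptosomal membranes from rat cerebral cortex incubated 1 h at 37 °C with 1 nmol/L [3H]BTX-B in choline Cl/HEPES-Tris buffer pH 7.4 containing glucose, KCl and MgSO4, plus scorpion venom. Nonspecific binding defined with 100 μmol/L aconitine. Stopped by vacuum filtration through glass fiber and two buffer washes.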

Row | Compound | Ki [µM]
1 | CO[C@H](C)CN1CCC2(C)c3cccc(O)c3C[C@H]1C2(C)C | 10
2 | C[C@@H](CN1CCC2(C)c3cccc(O)c3C[C@H]1C2(C)C)OCc1ccccc1 | 1.33
3 | C[C@H](CN1CCC2(C)c3ccc(O)cc3C[C@H]1C2(C)C)OCc1ccccc1 | 1.23
4 | C[C@H](CN1CCC2(C)c3ccc(O)cc3C[C@@H]1C2(C)C)OCc1ccccc1 | 0.382
5 | C[C@H](CN1CCC2(C)c3cccc(O)c3C[C@@H]1C2(C)C)OCC1CCCCC1 | 0.241
6 | CC12CCN(CCc3ccccc3)[C@@H](Cc3cc(O)ccc31)C2(C)C | 1.29
7 | CN(c1nc2ccccc2s1)C1CCN(C[C@H](O)COc2ccc(F)c(F)c2)CC1 | 0.203
8 | CO[C@H](C)CN1CCC2(C)c3cccc(O)c3C[C@@H]1C2(C)C | 3.31
9 | COC(C)CN1CCC2(C)c3cc(O)ccc3C[C@@H]1C2(C)C (some centres undefined) | 6.01
10 | CO[C@@H](C)CN1CCC2(C)c3ccccc3C[C@@H]1C2(C)C | 4.7
11 | CO[C@@H](C)CN1CCC2(C)c3cccc(O)c3C[C@@H]1C2(C)C | 0.783
12 | C[C@H](CN1CCC2(C)c3ccc(O)cc3C[C@H]1C2(C)C)Oc1ccccc1 | 0.864
13 | CC12CCN(CCc3ccccc3)[C@H](Cc3cc(O)ccc31)C2(C)C | 1.06
14 | C[C@@H](CN1CCC2(C)c3cccc(O)c3C[C@@H]1C2(C)C)OCC1CCCCC1 | 0.208
15 | C[C@@H](CN1CCC2(C)c3ccc(O)cc3C[C@H]1C2(C)C)Oc1ccccc1 | 1.53
16 | Cc1cccc(C)c1OC[C@@H](C)N | 22.7
17 | COc1ccc2c(c1)[C@]13CCCC[C@@H]1[C@H](C2)N(C)CC3 [DEXTROMETHORPHAN] | 4.8
18 | Cc1ccc(-c2nc(C)c(CN3CCN(C(c4ccccc4)c4ccccc4)CC3)[nH]2)cc1 [Lifarizine] | 0.259
19 | C[C@@H](CN1CCC2(C)c3ccc(O)cc3C[C@@H]1C2(C)C)OCc1ccccc1 | 0.312
20 | C[C@H](CN1CCC2(C)c3ccc(O)cc3C[C@@H]1C2(C)C)Oc1ccccc1 | 0.662
21 | CC1[C@H]2Cc3c(O)cccc3C1(C)CCN2C[C@H](C)OCc1ccccc1 (some centres undefined) | 0.054
22 | COC(C)CN1CCC2(C)c3c(O)cccc3C[C@@H]1C2(C)C (some centres undefined) | 8.99
23 | CO[C@@H](C)CN1CCC2(C)c3cccc(O)c3C[C@H]1C2(C)C | 10
24 | CC(CN1CCC2(C)C[C@@H]1Cc1c(O)cccc12)OCc1ccccc1 (some centres undefined) | 0.047
25 | COC(C)CN1CCC2(C)c3ccc(O)cc3C[C@@H]1C2(C)C (some centres undefined) | > 10
26 | C[C@@H](CN1CCC2(C)c3ccc(O)cc3C[C@@H]1C2(C)C)Oc1ccccc1 | 0.149
27 | C[C@H](CN1CCC2(C)c3cccc(O)c3C[C@H]1C2(C)C)OCc1ccccc1 | 1.49
28 | C[C@@H](CN1CCC2(C)c3ccc(O)cc3C[C@H]1C2(C)C)OCc1ccccc1 | 1.87
29 | CC1[C@H]2Cc3c(O)cccc3C1(C)CCN2C[C@@H](C)OCc1ccccc1 (some centres undefined) | 0.153
